This is an account of results in ChEMBL document CHEMBL5357047, “The development of thymol-isatin hybrids as broad-spectrum antibacterial agents with potent anti-MRSA activity” (RSC Med Chem, 2024).

One may read the IC50 as the point on the concentration scale where inhibition reaches its midpoint. Broadly, the Ki is a measure of affinity in units of concentration, obtained from inhibition or displacement. As a reminder, the MIC is the least concentration at which growth counts as inhibited. In general, MBC refers to the smallest concentration meeting the test's criterion for killing.

SMILES strings stand for the structures. In brackets after ≈: the same amount, converted by molar mass. Activity calls are given as the source filed them.

The nature of data set [1]: Cytotoxicity against mouse L929 cells assessed as reduction in cell viability measured after 72 hrs by MTT assay. Format: toxicity, cell-based. Put shortly: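 L929 cells (ATCC) grown in DMEM with 10% FBS and penicillin/streptomycin at 37 °C, 5% CO2; seeded at 5 × 10^3 cells per well and exposed to serial dilutions for 72 h, paclitaxel as positive control. MTT (5 mg mL−1), formazan dissolved in DMSO, absorbance at 490 nm; viability relative to control after blank subtraction; IC50 in μM.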

The target in data set [2] is T1, 4,4'-diapophytoene synthase (Staphylococcus aureus, UniProt A9JQL9).
T1 sequence (A9JQL9 whole entry): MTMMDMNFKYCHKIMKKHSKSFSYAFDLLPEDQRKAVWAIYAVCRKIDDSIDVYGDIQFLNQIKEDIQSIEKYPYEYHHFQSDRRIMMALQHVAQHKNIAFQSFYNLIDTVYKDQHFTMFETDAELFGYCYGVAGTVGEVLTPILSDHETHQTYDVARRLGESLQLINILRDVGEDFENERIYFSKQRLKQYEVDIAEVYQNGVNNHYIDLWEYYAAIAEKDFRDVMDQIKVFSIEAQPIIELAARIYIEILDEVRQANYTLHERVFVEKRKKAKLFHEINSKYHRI
Briefly: Inhibition of Staphylococcus aureus CrtM.

The subject of data set [3] is Staphylococcus aureus. Nature of the data set: Antibacterial activity against Staphylococcus aureus MTCC 740 assessed as inhibition of bacterial growth at 50 uM measured after 48 hrs by agar well diffusion method. As to conditions: read-out: IZ. Format: functional. (In general: A growth-free zone around the sample is the usual read-out of agar diffusion tests.)
In data set [4] the test system is Escherichia coli. Nature of the data set: Antibacterial activity against Escherichia coli MTCC 119 assessed as inhibition of bacterial growth at 50 uM measured after 48 hrs by agar well diffusion method. Format: functional. As to conditions: read-out: IZ.
The test system of data set [5] is Klebsiella pneumoniae. Briefly: Antibacterial activity against clinically isolated Klebsiella pneumoniae RBRJ024 assessed as inhibition of bacterial growth at 50 uM measured after 48 hrs by agar well diffusion method. The conditions noted are these: read-out: IZ. Format: functional.
Data set [6] relates to Staphylococcus aureus. Nature of the data set: Antibacterial activity against clinically isolated Methicillin-resistant Staphylococcus aureus assessed as inhibition of bacterial growth measured after 48 hrs by broth microdilution method. Format: functional. (In general: In broth dilution the organism is exposed to a series of concentrations in liquid medium.)
The next data set concerns Acinetobacter baumannii. Briefly: Antibacterial activity against clinically isolated Acinetobacter baumannii RBRJ027 assessed as inhibition of bacterial growth at 50 uM measured after 48 hrs by agar well diffusion method. In kind it is functional. As to conditions: read-out: IZ.
In data set [7] the test system is Klebsiella pneumoniae. Nature of the data set: Antibacterial activity against clinically isolated Klebsiella pneumoniae RBRJ019 assessed as inhibition of bacterial growth at 50 uM measured after 48 hrs by agar well diffusion method. Format: functional. As to conditions: read-out: IZ.
Another data set concerns Pseudomonas aeruginosa. Nature of the data set: Antibacterial activity against Pseudomonas aeruginosa MTCC 424 assessed as inhibition of bacterial growth at 50 uM measured after 48 hrs by agar well diffusion method. In kind it is functional. As to conditions: read-out: IZ.
For data set [8], the system named is Enterococcus faecalis. Briefly: Antibacterial activity against clinically isolated Enterococcus faecalis RBRJ015 assessed as inhibition of bacterial growth at 50 uM measured after 48 hrs by agar well diffusion method. The conditions noted are these: read-out: IZ. In kind it is functional.
The subject of data set [9] is Escherichia coli. Briefly: Antibacterial activity against clinically isolated Escherichia coli RBRJ013 assessed as inhibition of bacterial growth at 50 uM measured after 48 hrs by agar well diffusion method. As to conditions: read-out: IZ. Format: functional.
Data set [10] concerns Staphylococcus aureus. Nature of the data set: Bactericidal activity against Staphylococcus aureus MTCC 740 assessed as inhibition of bacterial growth measured after 48 hrs by agar plate method. In kind it is functional. Put shortly: (§1)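 MBC: aliquots from microdilution wells without colour change subcultured on drug-free Mueller Hinton agar, 48 h at 37 °C aerobically. MBC is the lowest concentration with no visible growth. Triplicate.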

Data set [11] is described as follows: Selectivity index, ratio of IC50 for cytotoxicity against mouse L929 cells to MIC for antibacterial activity against clinically isolated Methicillin-resistant Staphylococcus aureus. As to conditions: read-out: Selectivity Index. In kind it is toxicity, cell-based.
The subject of data set [12] is Staphylococcus aureus. Nature of the data set: Antibacterial activity against clinically isolated Methicillin-resistant Staphylococcus aureus assessed as inhibition of bacterial growth at 50 uM measured after 48 hrs by agar well diffusion method. In kind it is functional. As to conditions: read-out: IZ.
For the next data set, the system named is Enterobacter cloacae. Briefly: Antibacterial activity against clinically isolated Enterobacter cloacae RBRJ017 assessed as inhibition of bacterial growth at 50 uM measured after 48 hrs by agar well diffusion method. In kind it is functional. The conditions noted are these: read-out: IZ.
The test system of data set [13] is Staphylococcus aureus. Nature of the data set: Bactericidal activity against clinically isolated Staphylococcus aureus RBRJ010 assessed as inhibition of bacterial growth measured after 48 hrs by agar plate method. In kind it is functional. Put shortly: (§2)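 MBC: 10 μL from wells showing no INT colour change after broth microdilution subcultured on drug-free Mueller Hinton agar, 48 h at 37 °C aerobically; lowest concentration with no visible growth taken as MBC (μM). Triplicate.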

The subject of data set [14] is Staphylococcus epidermidis. Briefly: Antibacterial activity against Staphylococcus epidermidis MTCC 435 assessed as inhibition of bacterial growth at 50 uM measured after 48 hrs by agar well diffusion method. Format: functional. As to conditions: read-out: IZ.
Data set [15] has as its system Klebsiella pneumoniae. Briefly: Antibacterial activity against Klebsiella pneumoniae MTCC 109 assessed as inhibition of bacterial growth at 50 uM measured after 48 hrs by agar well diffusion method. Format: functional. The conditions noted are these: read-out: IZ.
In data set [16] the test system is Staphylococcus aureus. Nature of the data set: Antibacterial activity against clinically isolated Staphylococcus aureus RBRJ010 assessed as inhibition of bacterial growth at 50 uM measured after 48 hrs by agar well diffusion method. Format: functional. As to conditions: read-out: IZ.
The test system of data set [17] is Staphylococcus epidermidis. Nature of the data set: Bactericidal activity against Staphylococcus epidermidis MTCC 435 assessed as inhibition of bacterial growth measured after 48 hrs by agar plate method. Format: functional. Put shortly: as §2
In data set [18] the test system is Staphylococcus aureus. Nature of the data set: Antibacterial activity against clinically isolated Staphylococcus aureus RBRJ010 assessed as inhibition of bacterial growth measured after 48 hrs by broth microdilution method. Format: functional.
The subject of data set [19] is Staphylococcus aureus. Briefly: Antibacterial activity against Methicillin-resistant Staphylococcus aureus ATCC 33591 assessed as inhibition of bacterial growth at 50 uM measured after 48 hrs by agar well diffusion method. Format: functional. The conditions noted are these: read-out: IZ. Put shortly:
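Agar well diffusion on Mueller Hinton agar seeded with bacteria at 0.5 McFarland. […] Incubated 48 h at 37 °C aerobically; zone of inhibition diameter (mm) measured. Triplicate.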

The test system of data set [20] is Staphylococcus aureus. Briefly: Antibacterial activity against Staphylococcus aureus MTCC 740 assessed as inhibition of bacterial growth measured after 48 hrs by broth microdilution method. Format: functional.
Data set [21] concerns Staphylococcus epidermidis. Briefly: Antibacterial activity against Staphylococcus epidermidis MTCC 435 assessed as inhibition of bacterial growth measured after 48 hrs by broth microdilution method. Format: functional.
In data set [22] the test system is Enterococcus faecalis. Briefly: Antibacterial activity against Enterococcus faecalis MTCC 439 assessed as inhibition of bacterial growth at 50 uM measured after 48 hrs by agar well diffusion method. The conditions noted are these: read-out: IZ. In kind it is functional.
Data set [23] relates to Staphylococcus aureus. Nature of the data set: Bactericidal activity against clinically isolated Methicillin-resistant Staphylococcus aureus assessed as inhibition of bacterial growth measured after 48 hrs by agar plate method. In kind it is functional.
Data set [24] deals with Escherichia coli. Briefly: Antibacterial activity against clinically isolated Escherichia coli RBRJ005 assessed as inhibition of bacterial growth at 50 uM measured after 48 hrs by agar well diffusion method. Format: functional. The conditions noted are these: read-out: IZ.
The test system of data set [25] is Staphylococcus aureus. Nature of the data set: Bactericidal activity against Methicillin-resistant Staphylococcus aureus ATCC 33591 assessed as inhibition of bacterial growth measured after 48 hrs by agar plate method. In kind it is functional. Put shortly:
as §1

Data set [26] concerns Staphylococcus aureus. Nature of the data set: Antibacterial activity against Methicillin-resistant Staphylococcus aureus ATCC 33591 assessed as inhibition of bacterial growth measured after 48 hrs by broth microdilution method. Format: functional.
In data set [27] the test system is Klebsiella pneumoniae. The conditions noted are these: RBRJ024, dose 50.0 µM, time 48.0 hrs.
For data set [28], the system named is Klebsiella pneumoniae. As to conditions: RBRJ019, dose 50.0 µM, time 48.0 hrs.

For `CC(=O)O[C@H]1C(=O)[C@@]2(C)[C@H]([C@H](OC(=O)c3ccccc3)[C@]3(O)C[C@H](OC(=O)[C@H](O)[C@@H](NC(=O)c4ccccc4)c4ccccc4)C(C)=C1C3(C)C)[C@]1(OC(C)=O)CO[C@@H]1C[C@@H]2O` [PACLITAXEL], in data set [1], the IC50 at 72 h is 0.0625 µM.

For the compound `O=P(O)(O)C(CCCc1ccc(-c2ccccc2)cc1)S(=O)(=O)O` (centres undefined), in data set [2], the affinity corresponds to a Ki of 6 nM.

For `Cc1ccc(C(C)C)c(OCc2cn(CCN3C(=O)C(=O)c4ccccc43)nn2)c1`, the zone of inhibition at 50 µM in the data set on Staphylococcus aureus [3] amounted to 20.2 mm; in the data set on Escherichia coli [4] it was 18.6 mm; in the data set with Klebsiella pneumoniae [5], 16.5 mm; in the data set with Acinetobacter baumannii it was 13.3 mm; in the data set on Klebsiella pneumoniae [7], 16.4 mm; in the data set on Pseudomonas aeruginosa, 18.2 mm. For the same compound, the zone of inhibition at 50 µM in the data set on Enterococcus faecalis [8] is 18.3 mm; with Escherichia coli [9], 14.4 mm; with Staphylococcus aureus [12] it was 20.2 mm; with Enterobacter cloacae, 16.5 mm; in data set [14], 22.7 mm; with Klebsiella pneumoniae [15], 18.3 mm. Besides, the zone of inhibition at 50 µM in the data set with Staphylococcus aureus [16] was 22.2 mm; in the data set with Staphylococcus aureus [19], 18.2 mm; with Enterococcus faecalis [22] it was 15.4 mm; in the data set with Escherichia coli [24], 15.2 mm. Further, the MIC with Staphylococcus aureus [6] amounted to 62.5 µM (≈ 25.3 µg/mL); in the data set with Staphylococcus aureus [18], 15.6 µM (≈ 6.31 µg/mL); in the data set on Staphylococcus aureus [20], 62.5 µM (≈ 25.3 µg/mL); in data set [21], 15.6 µM (≈ 6.31 µg/mL). For the same compound, the IC50 at 72 h in [1] worked out at 250 µM. The MBC was determined as 125 µM (≈ 50.6 µg/mL) with Staphylococcus aureus [10], 31.2 µM (≈ 12.6 µg/mL) in the data set on Staphylococcus aureus [13], 31.2 µM (≈ 12.6 µg/mL) in data set [17] and 125 µM (≈ 50.6 µg/mL) in the data set on Staphylococcus aureus [23]. The selectivity ratio in [11] came to 4.

On to `Cc1ccc(C(C)C)c(OCc2cn(CCCN3C(=O)C(=O)c4cc(Cl)ccc43)nn2)c1`, for which the MBC with Staphylococcus aureus [25] amounted to 125 µM (≈ 56.6 µg/mL); in the data set on Staphylococcus aureus [10], 31.2 µM (≈ 14.1 µg/mL); with Staphylococcus aureus [13], 31.2 µM (≈ 14.1 µg/mL); with Staphylococcus aureus [23], 62.5 µM (≈ 28.3 µg/mL). For the same compound, the zone of inhibition at 50 µM was determined as 22.1 mm in the data set with Staphylococcus aureus [3]; 14.2 mm with Escherichia coli [4]; 14.8 mm with Klebsiella pneumoniae [5]; 13.2 mm in the data set on Acinetobacter baumannii; 15.1 mm in the data set with Klebsiella pneumoniae [7]; 13.3 mm with Pseudomonas aeruginosa. Also, the zone of inhibition at 50 µM with Enterococcus faecalis [8] is 14.1 mm; with Escherichia coli [9], 15.5 mm; in the data set with Staphylococcus aureus [12], 21.3 mm; in the data set with Enterobacter cloacae it was 15.7 mm; in [14] it was 18.2 mm; in the data set on Klebsiella pneumoniae [15], 14.3 mm. Further, the zone of inhibition at 50 µM worked out at 21.2 mm with Staphylococcus aureus [16], 20.5 mm in the data set with Staphylococcus aureus [19], 14.2 mm with Enterococcus faecalis [22] and 15.2 mm in the data set with Escherichia coli [24]. Further, the minimal inhibitory concentration (MIC) in the data set with Staphylococcus aureus [6] amounted to 31.2 µM (≈ 14.1 µg/mL); in the data set on Staphylococcus aureus [26] it was 62.5 µM (≈ 28.3 µg/mL); in the data set on Staphylococcus aureus [18], 15.6 µM (≈ 7.07 µg/mL); in the data set on Staphylococcus aureus [20] it was 15.6 µM (≈ 7.07 µg/mL). Besides, the IC50 at 72 h in data set [1] turned out to be 125 µM. Also, the selectivity ratio in data set [11] is 4.

For `O=C(O)c1cn(C2CC2)c2cc(N3CCNCC3)c(F)cc2c1=O` [CIPROFLOXACIN], the IZ result with Klebsiella pneumoniae [27] and with Klebsiella pneumoniae [28] was “inactive” in each case. For the same compound, the MBC in the data set on Staphylococcus aureus [25] was found to be 3.9 µM (≈ 1.29 µg/mL). Further, the zone of inhibition at 50 µM with Escherichia coli [4] worked out at 11.2 mm; in the data set on Pseudomonas aeruginosa, 24.2 mm; in [14], 17.4 mm; in the data set with Klebsiella pneumoniae [15] it was 14.5 mm; in the data set with Staphylococcus aureus [19], 24.5 mm; in the data set on Enterococcus faecalis [22], 15.9 mm. Also, in the data set on Staphylococcus aureus [26], the MIC is 1.9 µM (≈ 0.63 µg/mL).
